{
  "source": "paper PMC5632530",
  "about": "(Cell, 2017)",
  "key": {"PTGR2 [1]": {"biological_target": "T1, PTGR2 (Homo sapiens, UniProt Q8N8N7)", "T1 sequence (Q8N8N7 whole entry)": "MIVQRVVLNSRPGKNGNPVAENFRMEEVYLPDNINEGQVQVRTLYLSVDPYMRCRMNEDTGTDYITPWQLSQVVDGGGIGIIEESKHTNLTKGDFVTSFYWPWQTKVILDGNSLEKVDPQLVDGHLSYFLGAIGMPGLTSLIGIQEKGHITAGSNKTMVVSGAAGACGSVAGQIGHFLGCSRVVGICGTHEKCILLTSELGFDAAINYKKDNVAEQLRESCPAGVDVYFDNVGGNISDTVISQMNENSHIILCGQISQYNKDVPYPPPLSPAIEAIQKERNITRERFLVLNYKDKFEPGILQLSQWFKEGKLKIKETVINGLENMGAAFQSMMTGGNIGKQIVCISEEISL", "assay": "In vitro LCMS-based activity assay for PTGR2", "type": "biochemical"}, "PTGR2 [2]": {"biological_target": "T1, PTGR2", "type": "binding", "method_in_brief": "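HEK293T cells were transiently transfected with C-terminally FLAG-tagged human PTGR2 (pRK5, PEI). Cells at ~90% confluence were washed and treated in serum-free medium with probe plus competitor or DMSO for 30 min at 37°C, then irradiated at 365 nm for 10 min. Lysates (1 mg/mL) were clicked to TAMRA azide (25 μM) and fluorescence was read on gel. Curves: mean ± SD (n = 3 or 4), four-parameter fit.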"}, "endogenous PTGR2": {"biological_target": "endogenous PTGR2 (Homo sapiens, UniProt Q8N8N7)", "sequence (Q8N8N7 whole entry)": "as above", "type": "binding", "method_in_brief": "(§1)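 SILAC-labeled HEK293T cells were used: heavy cells received FFF probe plus competitor and light cells received probe plus DMSO, in serum-free medium for 30 min at 37°C, followed by 365 nm UV for 10 min. Lysates (1.5 mg/mL) were mixed 1:1, clicked to biotin-azide, streptavidin-enriched, trypsin-digested and analysed by LC-MS. Ratios were averaged from ≥2 biological replicates.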"}, "ZADH2": {"biological_target": "T2, ZADH2 (Homo sapiens, UniProt Q8N4Q0)", "T2 sequence (Q8N4Q0 1-377)": "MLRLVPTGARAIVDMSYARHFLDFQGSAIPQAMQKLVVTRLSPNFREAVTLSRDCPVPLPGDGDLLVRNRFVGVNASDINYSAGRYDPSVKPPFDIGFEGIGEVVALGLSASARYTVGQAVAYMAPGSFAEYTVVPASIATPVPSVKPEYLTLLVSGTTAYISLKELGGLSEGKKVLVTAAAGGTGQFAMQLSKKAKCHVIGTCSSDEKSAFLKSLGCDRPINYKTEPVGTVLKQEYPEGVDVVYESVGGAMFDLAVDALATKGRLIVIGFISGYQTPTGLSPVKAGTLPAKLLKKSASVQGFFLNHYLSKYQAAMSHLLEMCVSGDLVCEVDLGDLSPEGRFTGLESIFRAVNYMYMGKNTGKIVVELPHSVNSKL", "assay": "MS-based competitive profiling with FFF 8: cross-reactivity with ZADH2", "type": "binding", "conditions": "competition of FFF 8 labeling", "method_in_brief": "as §1"}, "PTGR2 [3]": {"biological_target": "T1, PTGR2", "type": "cell-based", "conditions": "cells recombinantly expressing PTGR2", "method_in_brief": "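HEK293T cells were co-transfected (PEI) with a UAS-luciferase reporter, GAL4-DBD or GAL4-DBD::PPARγ-LBD, and full-length PTGR2 as indicated. After 24 hr they were treated with DMSO, 15-keto-PGE2 (20 μM), test compounds, or rosiglitazone (2 μM) control. After 16 hr cells were lysed and luciferase activity was measured.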"}, "PPARγ": {"biological_target": "T3, PPARγ (Homo sapiens, UniProt P37231)", "T3 sequence (P37231 238-503 limits assumed)": "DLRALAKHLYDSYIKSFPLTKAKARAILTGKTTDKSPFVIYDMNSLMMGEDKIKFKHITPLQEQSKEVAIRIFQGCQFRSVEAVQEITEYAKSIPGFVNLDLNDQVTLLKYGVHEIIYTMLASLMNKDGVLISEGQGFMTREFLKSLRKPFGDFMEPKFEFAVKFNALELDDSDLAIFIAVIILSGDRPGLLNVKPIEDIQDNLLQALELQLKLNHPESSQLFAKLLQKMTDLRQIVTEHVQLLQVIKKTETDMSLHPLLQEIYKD", "assay": "PPARγ luciferase reporter assay, direct modulation of PPARγ", "type": "cell-based"}, "PTGR2 [4]": {"biological_target": "T1, PTGR2", "assay": "cell-based"}, "[5]": {"test_system": "3T3-L1 mouse preadipocytes", "assay": "Adipocyte phenotypic screen: lipid accumulation by Nile Red", "type": "cell-based", "conditions": "for adipogenic activity in adipogenesis-related assays, in words: compounds 10 μM, 3T3-L1; for effect of co-treatment on the pro-adipogenic effects of 25: 10 μM with 25 (10 μM), Nile Red staining or adipogenic gene expression", "method_in_brief": "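3T3-L1 preadipocytes were induced two days post-confluence with dexamethasone (1 μM), IBMX (0.5 mM) and insulin (1 μg/ml), plus DMSO (0.1%), test compound (10 μM), test compound with probe, or rosiglitazone (2 μM). They were stained with Nile Red and Hoechst at day 7 of differentiation, imaged, and harvested for RNA. Mean ± SD, n = 3.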"}, "cathepsin B (CTSB)": {"biological_target": "cathepsin B (CTSB) (Homo sapiens, UniProt P07858)", "assay": "Competition of FFF 9 labeling of the active-site proximal peptide of CTSB", "type": "binding", "method_in_brief": "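Cells were treated with probe (200–250 μM) with or without competitor in serum-free DMEM, UV-crosslinked, and lysed. Probe-labeled proteins were clicked to light or heavy biotin-TEV-azide (100 μM final) with CuSO4, TBTA and TCEP. Samples were combined, streptavidin-enriched, trypsin-digested on bead and released by TEV cleavage (50 mM Tris pH 8, 0.5 mM EDTA, 1 mM DTT). Probe-modified peptides were quantified by LC-MS.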"}, "PGRMC2": {"biological_target": "T4, PGRMC2 (Mus musculus, UniProt Q80UU9)", "T4 sequence (Q80UU9 1-217)": "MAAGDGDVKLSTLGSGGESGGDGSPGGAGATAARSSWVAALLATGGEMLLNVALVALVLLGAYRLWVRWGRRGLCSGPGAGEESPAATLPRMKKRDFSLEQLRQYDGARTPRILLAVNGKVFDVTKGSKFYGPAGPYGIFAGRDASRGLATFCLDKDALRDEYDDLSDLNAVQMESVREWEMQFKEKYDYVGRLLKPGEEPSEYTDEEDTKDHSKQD", "assay": "Quantitative proteomic", "type": "binding"}, "human PGRMC2 [6]": {"biological_target": "T5, human PGRMC2 (Homo sapiens, UniProt O15173)", "T5 sequence (O15173 1-223)": "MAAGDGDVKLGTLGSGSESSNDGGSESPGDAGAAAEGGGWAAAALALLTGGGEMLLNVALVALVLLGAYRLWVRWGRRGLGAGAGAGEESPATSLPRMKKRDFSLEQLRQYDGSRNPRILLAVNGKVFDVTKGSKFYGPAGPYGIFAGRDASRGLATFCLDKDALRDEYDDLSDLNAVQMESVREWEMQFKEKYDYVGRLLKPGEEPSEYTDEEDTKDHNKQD", "type": "binding", "conditions": "HEK293T cells", "method_in_brief": "(§2)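 HEK293T cells were transfected with human PGRMC2 and lysed 48 hr later. Lysates (1 mg/mL) were incubated with probe and competitor or DMSO for 30 min at room temperature, UV-irradiated, clicked to TAMRA azide, and analysed by in-gel fluorescence. Blockade curves: mean ± SD (n = 3 or 4), four-parameter non-linear fit.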"}, "non-adipocyte cell lines": {"test_system": "non-adipocyte cell lines", "assay": "Lipid accumulation in non-adipocyte cell lines", "type": "cell-based"}, "PGRMC1": {"biological_target": "PGRMC1 (Mus musculus, UniProt O55022)", "sequence (O55022 whole entry)": "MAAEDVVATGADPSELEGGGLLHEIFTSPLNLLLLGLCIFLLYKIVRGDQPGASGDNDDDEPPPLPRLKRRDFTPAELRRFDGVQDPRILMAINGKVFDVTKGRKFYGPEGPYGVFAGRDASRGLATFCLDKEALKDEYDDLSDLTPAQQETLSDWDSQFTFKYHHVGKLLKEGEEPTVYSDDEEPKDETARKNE", "assay": "Quantitative proteomic", "type": "binding", "conditions": "10 μM"}, "human PGRMC2 [7]": {"biological_target": "T5, human PGRMC2", "assay": "In vitro gel-based competition of FFF probe 25 labeling of PGRMC2", "type": "binding", "method_in_brief": "as §2"}},
  "data": [
    {"smiles": "COc1ccccc1N1CCN(C(=O)Cc2ccccc2)CC1", "note": "[Compound 22, 1-(4-(2-Methoxyphenyl)piperazin-1-yl)-2-phenylethan-1-one]", "values": [
      {"measurement": "increase in potency relative to 20, 15-keto-PGE2 reductase activity", "setting": "PTGR2 [1]", "value": "> 20", "unit": "fold"},
      {"measurement": "increase in potency relative to 20, competition of 8-labeling", "setting": "PTGR2 [2]", "value": "> 20", "unit": "fold"},
      {"measurement": "inhibition of FFF 8 labeling of endogenous PTGR2", "setting": "endogenous PTGR2; 5 μM, HEK293T cells", "value": "complete inhibition"},
      {"measurement": "proteome-wide selectivity in blocking FFF 8 labeling, in words", "setting": "endogenous PTGR2; HEK293T cells", "value": "excellent selectivity"},
      {"measurement": "inhibition at 0.5 µM", "setting": "endogenous PTGR2; read-out: inhibition of FFF 8 labeling of endogenous PTGR2", "value": "~80", "unit": "%"},
      {"measurement": "cross-reactivity with ZADH2, sequence-related homolog of PTGR2", "setting": "ZADH2", "value": "did not cross-react"},
      {"measurement": "rescue of 15-keto-PGE2-dependent PPARγ transcriptional activity", "setting": "PTGR2 [3]", "value": "concentration-dependent rescue"},
      {"measurement": "direct modulation of PPARγ", "setting": "PPARγ", "value": "neither 22 nor 23 directly modulated PPARγ"},
      {"measurement": "IC50", "setting": "PTGR2 [4]", "value": "~0.7", "unit": "µM"}
    ]},
    {"smiles": "CCCC(=O)N[C@@H](CC(C)C)C(=O)N[C@H]1CCCc2ccccc21", "note": "[Compound 29, (S)-2-butyramido-4-methyl-N-((S)-1,2,3,4-tetrahydronaphthalen-1-yl)pentanamide]", "values": [
      {"measurement": "adipogenic activity in adipogenesis-related assays, in words", "setting": "[5]", "value": "inactive controls"}
    ]},
    {"smiles": "CCCC(=O)N[C@@H](C)C(=O)Nc1cc(OC)c2ccccc2c1", "note": "[Compound 28, (S)-N-(1-((4-methoxynaphthalen-2-yl)amino)-1-oxopropan-2-yl)butyramide]", "values": [
      {"measurement": "adipogenic activity in adipogenesis-related assays, in words", "setting": "[5]", "value": "largely inactive"}
    ]},
    {"smiles": "CCOC(=O)C1Cc2ccccc2CN1C(=O)c1ccc(SC)s1", "note": "(centres unmarked) [SR8278, reference compound]", "values": [
      {"measurement": "effect of co-treatment on the pro-adipogenic effects of 25", "setting": "[5]", "value": "blocked"}
    ]},
    {"smiles": "C#CCCC1(CCC(=O)N[C@@H](C)C(=O)Nc2cc(OC)c3ccccc3c2)N=N1", "note": "[Compound 26, (S)-3-(3-(but-3-yn-1-yl)-3H-diazirin-3-yl)-N-(1-((4-methoxynaphthalen-2-yl)amino)-1-oxopropan-2-yl)propanamide]", "values": [
      {"measurement": "adipogenic activity in adipogenesis-related assays, in words", "setting": "[5]", "value": "much less adipogenic activity"}
    ]},
    {"smiles": "CC(NC(=O)[C@H](Cc1ccccc1)NC(=O)OCc1ccccc1)C(=O)CF", "note": "(some centres unmarked) [Z-FA-FMK]", "values": [
      {"measurement": "blockade of probe 9 interaction with CTSB peptide (aa 315–332)", "setting": "cathepsin B (CTSB)", "value": "blocked"}
    ]},
    {"smiles": "CCCC(=O)N[C@@H](CC(C)C)C(=O)Nc1ccc2ccccc2c1", "note": "[Compound 27, (S)-2-butyramido-4-methyl-N-(naphthalen-2-yl)pentanamide]", "values": [
      {"measurement": "adipogenic activity in adipogenesis-related assays, in words", "setting": "[5]", "value": "active"},
      {"measurement": "competition of 25 (10 μM) enrichment of PGRMC2 (SILAC ratio)", "setting": "PGRMC2; 10× competitor", "value": "> 3", "unit": "fold"},
      {"measurement": "blockade of 25 labeling of recombinant human PGRMC2 by competitor", "setting": "human PGRMC2 [6]", "value": "blocked in a concentration-dependent manner"}
    ]},
    {"smiles": "COc1ccccc1C1CCN(S(=O)(=O)Cc2ccccc2)CC1", "note": "[Compound 23, 1-(Benzylsulfonyl)-4-(2-methoxyphenyl)piperidine]", "values": [
      {"measurement": "direct modulation of PPARγ", "setting": "PPARγ", "value": "neither 22 nor 23 directly modulated PPARγ"}
    ]},
    {"smiles": "C#CCCC1(CCC(=O)N[C@@H](CC(C)C)C(=O)Nc2ccc3ccccc3c2)N=N1", "note": "[Compound 25, (S)-2-(3-(3-(but-3-yn-1-yl)-3H-diazirin-3-yl)propanamido)-4-methyl-N-(naphthalen-2-yl)pentanamide]", "values": [
      {"measurement": "lipid accumulation, in words", "setting": "[5]; Nile Red", "value": "one of the highest levels of lipid accumulation"},
      {"measurement": "lipid accumulation in non-adipocyte cell lines", "setting": "non-adipocyte cell lines", "value": "did not induce lipid accumulation"},
      {"measurement": "preferential enrichment of PGRMC2 by 25 over 26 (SILAC ratio)", "setting": "PGRMC2; 10 μM each, 30 min", "value": "> 3", "unit": "fold"},
      {"measurement": "enrichment of PGRMC1 by 25 over 26", "setting": "PGRMC1", "value": "not preferentially enriched"},
      {"measurement": "labeling of recombinant human PGRMC2 by FFF probe", "setting": "human PGRMC2 [6]", "value": "strongly labeled"}
    ]},
    {"smiles": "CC(C)(C)OC(=O)CN(Cc1ccc(Cl)cc1)Cc1ccc([N+](=O)[O-])s1", "note": "[GSK4112, reference compound]", "values": [
      {"measurement": "effect of co-treatment on the pro-adipogenic effects of 25", "setting": "[5]", "value": "had no effect"}
    ]},
    {"smiles": "CCCC(=O)N[C@@H](CC(C)C)C(=O)NCCc1ccc2c(c1)OCO2", "note": "[Compound 30, (S)-N-(2-(benzo[d][1,3]dioxol-5-yl)ethyl)-2-butyramido-4-methylpentanamide]", "values": [
      {"measurement": "adipogenic activity in adipogenesis-related assays, in words", "setting": "[5]", "value": "inactive controls"}
    ]},
    {"smiles": "C=CC1=C(C)c2cc3[nH]c(cc4nc(cc5[nH]c(cc1n2)c(C)c5CCC(=O)O)C(CCC(=O)O)=C4C)c(C)c3C=C", "note": "[protoporphyrn IX]", "values": [
      {"measurement": "IC50", "setting": "human PGRMC2 [7]", "value": 0.13, "unit": "µM"}
    ]}
  ]
}
